Experiment [1] can be described thus: hit retest on RPL19A-GFP reporter strain – cell-based, S. cerevisiae, flow cytometry, cherry picks, mother/daughter gates, confirmation (AID 2270;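 active means GFP response below 50% of the DMSO control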). The settings on record: 3 h, at 10 µM, stronger effect = lower value, 100 = same GFP as DMSO wells. For orientation: Flow cytometry measures light scatter and fluorescence of single cells or particles in a stream.
Experiment [2] is described as follows: yeast TOR pathway reporter LAP4-GFP change – cell-based, cherry picks, flow cytometry, mother/daughter gates, confirmation (AID 2271;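 active means GFP response above 150% of the DMSO control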;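 further: ratio of sample to DMSO plate mean so 100% equals DMSO level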). The note with it: S. cerevisiae LAP4-GFP strain, 3 h, at 10 µM, stronger effect = higher value, 100 means same as DMSO control. The gist of the method:
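Material: Alexa 633-stained baker's yeast GFP-fusion strain; Compound dosing: single test-compound dose, 10 µM final; Incubation: 30 °C, 3 h compound incubation, rotating; Detection: HT flow cytometry, GFP fluorescence channel; Control set: positive rapamycin (400 ng/mL), negative DMSO.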

The nature of experiment [3]: TOR pathway reporter MEP2-GFP, retest of hits – S. cerevisiae, flow cytometry GFP, cherry picks, confirmation (AID 2272;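 active means GFP response above 150% of the DMSO control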;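 further: ratio of well signal to plate DMSO mean so 100% equals DMSO level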). The note with it: S. cerevisiae MEP2-GFP strain, 3 h, at 10 µM, stronger effect = higher value.
Experiment [4] can be described thus: yeast AGP1-GFP fluorescence change, single-dose – cell-based, flow cytometry, S. cerevisiae, cherry picks, confirmation (AID 2273).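 Further: median GFP channel fluorescence over the whole cell population gate.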 The settings on record: S. cerevisiae AGP1-GFP strain, 3 h, at 10 µM.
Experiment [5] is described as follows: TOR pathway CIT2 reporter hit retest – S. cerevisiae, GFP fusion, cherry picks, mother/daughter gates, confirmation (AID 2274). The settings on record: S. cerevisiae CIT2-GFP strain, flow cytometry, 3 h, at 10 µM, stronger effect = higher value.
[6] abbreviates: measured here: daughter cell gate.
The mark [7] stands for this setting: measured here: mother cell gate.
[8] abbreviates: measured here: daughter cell gate response.
Setting [9] is: measured here: mother cell gate response.

Structures are written as SMILES. Calls of active or inactive are those of the source.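 How the source made its calls, unless noted: active means GFP response above 150% of the DMSO level; inconclusive means fewer than 70 events counted for a yeast strain; inactive means the rest.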

As to `CC(=O)NC1(C(F)(F)F)C(=O)Nc2c1c(=O)[nH]c(=O)n2CCc1ccccc1` (stereo not drawn), the GFP response vs DMSO in experiment [1] is 99.6% (inactive); in experiment [1] (setting [6]), 98.4%; in experiment [1] (setting [7]), 98.6%; in experiment [3], 107% (inactive). The GFP response relative to DMSO in experiment [2] is 97% (inactive); in experiment [2] (setting [8]), 97.5%; in experiment [2] (setting [9]), 97.3%. The GFP response, % of DMSO is 95.7% (inactive) in experiment [4], 88.6% (inactive) in experiment [5], 90.2% in experiment [5] (setting [6]) and 88.2% in experiment [5] (setting [7]).

For `CC[n+]1ccc(/C=C/c2c[nH]c3ccccc23)cc1`, the GFP response vs DMSO was 100% (inactive) in experiment [1], 101% in experiment [1] (setting [6]), 98.8% in experiment [1] (setting [7]) and 128% (inactive) in experiment [3]. Moreover, the GFP response relative to DMSO in experiment [2] was 104% (inactive); in experiment [2] (setting [8]) it was 104%; in experiment [2] (setting [9]) it was 105%. In addition, the GFP response, % of DMSO in experiment [4] is 102% (inactive); in experiment [5] it was 117% (inactive); in experiment [5] (setting [6]), 119%; in experiment [5] (setting [7]), 119%.

For the compound `COc1ccc(NC(=O)/C(Cl)=C(/Cl)S(=O)Cc2ccccc2)cn1` (stereo not drawn), the GFP response vs DMSO in experiment [1] is 104% (inactive); in experiment [1] (setting [6]), 114%; in experiment [1] (setting [7]), 95.5%; in experiment [3], 118% (inactive). The GFP response relative to DMSO was 262% (active) in experiment [2], 227% in experiment [2] (setting [8]) and 243% in experiment [2] (setting [9]). Besides, the GFP response, % of DMSO was 103% (inactive) in experiment [4], 114% (inactive) in experiment [5], 134% in experiment [5] (setting [6]) and 99.1% in experiment [5] (setting [7]).

As to `CCCc1nnc(NC(=O)c2nc(S(=O)(=O)Cc3ccc(C)cc3)ncc2Cl)s1`, the GFP response vs DMSO in experiment [1] was 98.9% (inactive); in experiment [1] (setting [6]), 97.6%; in experiment [1] (setting [7]), 94%; in experiment [3], 103% (inactive). In addition, the GFP response relative to DMSO in experiment [2] was 106% (inactive); in experiment [2] (setting [8]), 102%; in experiment [2] (setting [9]), 104%. In addition, the GFP response, % of DMSO in experiment [4] is 103% (inactive); in experiment [5] it was 112% (inactive); in experiment [5] (setting [6]), 106%; in experiment [5] (setting [7]) it was 108%.

As to `CC[n+]1cc(C)ccc1/C=C/c1ccc(N(C)C)cc1`, the GFP response vs DMSO in experiment [1] is 104% (inactive); in experiment [1] (setting [6]), 106%; in experiment [1] (setting [7]) it was 103%; in experiment [3] it was 162% (inactive). In addition, the GFP response relative to DMSO is 134% (inactive) in experiment [2], 138% in experiment [2] (setting [8]) and 128% in experiment [2] (setting [9]). Besides, the GFP response, % of DMSO in experiment [4] was 104% (inactive); in experiment [5], 134% (inactive); in experiment [5] (setting [6]), 141%; in experiment [5] (setting [7]), 126%.

Regarding `CC(C(=O)O)n1nc(-c2ccccc2)c2ccccc21` (stereo not drawn), the GFP response vs DMSO in experiment [1] was 97.8% (inactive); in experiment [1] (setting [6]), 99.6%; in experiment [1] (setting [7]) it was 95.3%; in experiment [3], 99% (inactive). The figures for the GFP response relative to DMSO in experiment [2], in experiment [2] (setting [8]) and in experiment [2] (setting [9]) were 99.5% (inactive), 101% and 97.3%, respectively. Further, the GFP response, % of DMSO in experiment [4] was 102% (inactive); in experiment [5] it was 102% (inactive); in experiment [5] (setting [6]) it was 101%; in experiment [5] (setting [7]), 101%.

As to `CN1CCN(CC(=O)N2CCn3c4c(c5cc(C6CCCCC6)ccc53)CCCC42)CC1` (stereo not drawn), the GFP response vs DMSO is 90.7% (inactive) in experiment [1], 86.4% in experiment [1] (setting [6]), 92.7% in experiment [1] (setting [7]) and 108% (inactive) in experiment [3]. In addition, the GFP response relative to DMSO in experiment [2] is 116% (inactive); in experiment [2] (setting [8]), 109%; in experiment [2] (setting [9]), 119%. In addition, the GFP response, % of DMSO is 95.8% (inactive) in experiment [4], 90.7% (inactive) in experiment [5], 89% in experiment [5] (setting [6]) and 88.6% in experiment [5] (setting [7]).

For the compound `Cc1cc(C)c(S(=O)(=O)NCC23C=CC(O2)C2C(=O)N(c4ccccc4)C(=O)C23)c(C)c1` (stereo not drawn), the GFP response vs DMSO in experiment [1] was 102% (inactive); in experiment [1] (setting [6]), 103%; in experiment [1] (setting [7]), 103%; in experiment [3], 102% (inactive). In addition, the figures for the GFP response relative to DMSO in experiment [2], in experiment [2] (setting [8]) and in experiment [2] (setting [9]) were 105% (inactive), 105% and 108%, respectively. Moreover, the GFP response, % of DMSO in experiment [4] is 100% (inactive); in experiment [5], 104% (inactive); in experiment [5] (setting [6]), 101%; in experiment [5] (setting [7]), 105%.

For `Fc1cccc(Cl)c1Cn1ncc2ccccc21`, the GFP response vs DMSO in experiment [1] was 97.6% (inactive); in experiment [1] (setting [6]), 96.1%; in experiment [1] (setting [7]) it was 96.3%; in experiment [3], 99% (inactive). In addition, the GFP response relative to DMSO is 102% (inactive) in experiment [2], 99.1% in experiment [2] (setting [8]) and 100% in experiment [2] (setting [9]). Also, the GFP response, % of DMSO was 101% (inactive) in experiment [4], 97.3% (inactive) in experiment [5], 97.4% in experiment [5] (setting [6]) and 96.8% in experiment [5] (setting [7]).

As for `Cc1nn(C)c(C(=O)Sc2cccc(Cl)c2)c1[N+](=O)[O-]`, the GFP response vs DMSO in experiment [1] is 99.6% (inactive); in experiment [1] (setting [6]), 97.6%; in experiment [1] (setting [7]), 99.4%; in experiment [3], 121% (inactive). The GFP response relative to DMSO is 126% (inactive) in experiment [2], 114% in experiment [2] (setting [8]) and 130% in experiment [2] (setting [9]). In addition, the GFP response, % of DMSO in experiment [4] is 102% (inactive); in experiment [5] it was 104% (inactive); in experiment [5] (setting [6]), 103%; in experiment [5] (setting [7]) it was 101%.

As to `CCOc1cc(C(=O)N2CCN(c3ccc(C(C)=O)cc3)CC2)cc(OCC)c1OCC`, the GFP response vs DMSO in experiment [1] was 91.8% (inactive); in experiment [1] (setting [6]), 91.2%; in experiment [1] (setting [7]), 89.8%; in experiment [3], 109% (inactive). Besides, the GFP response relative to DMSO was 126% (inactive) in experiment [2], 110% in experiment [2] (setting [8]) and 125% in experiment [2] (setting [9]). The GFP response, % of DMSO is 104% (inactive) in experiment [4], 106% (inactive) in experiment [5], 105% in experiment [5] (setting [6]) and 105% in experiment [5] (setting [7]).

On to `C/C(=N\NC(=O)COc1ccccc1-c1ccccc1)c1ccccn1`, for which the GFP response vs DMSO in experiment [1] was 101% (inactive); in experiment [1] (setting [6]), 99.1%; in experiment [1] (setting [7]) it was 102%; in experiment [3], 96.6% (inactive). The results for the GFP response relative to DMSO in experiment [2], in experiment [2] (setting [8]) and in experiment [2] (setting [9]) were 145% (inactive), 136% and 162%, respectively. Besides, the GFP response, % of DMSO in experiment [4] is 94.5% (inactive); in experiment [5], 102% (inactive); in experiment [5] (setting [6]), 106%; in experiment [5] (setting [7]), 97.7%.

For `COc1ccc(-c2noc(-c3cccc(Cl)c3)n2)cc1OC`, the GFP response vs DMSO in experiment [1] was 98% (inactive); in experiment [1] (setting [6]) it was 97.3%; in experiment [1] (setting [7]), 97.6%; in experiment [3], 102% (inactive). Also, the GFP response relative to DMSO in experiment [2] is 102% (inactive); in experiment [2] (setting [8]), 101%; in experiment [2] (setting [9]), 101%. The GFP response, % of DMSO in experiment [4] is 96.2% (inactive); in experiment [5], 99.3% (inactive); in experiment [5] (setting [6]) it was 102%; in experiment [5] (setting [7]) it was 96.8%.

These data come from PubChem BioAssay.
